# Diaph act CS: compounds boosting diaphorase resazurin reduction – biochemical, uHTS, resorufin fluorescence, counter-screen for diaphorase-coupled primary assays, primary screen; Diaphorase/resazurin coupled assay, 16 min; hits give high values; 1 = vehicle wells, 0 = NADH-free wells; activation factor at 20 µM; 0.005% of 190,000 active;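 active = diaphorase activity raised at least twofold by the compound at 20 µM; inactive = activation factor below 2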
#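 Assay system: bacterial diaphorase enzyme (C. kluyveri) / Input: enzyme 0.07 U/mL final / Medium: 50 mM HEPES pH 7.4 with 4.542 mM MgCl2, 0.005% Tween 20 / Doses: single compound dose of 20 µM, 1% DMSO final / Incubation: 16 min enzyme reaction, ambient temperature / Signal: fluorescence, excitation 544 nm and emission 590 nm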
# Hck Nef HTS: inhibitors of Nef-activated human Hck kinase, primary screen, biochemical, Z-Lyte FRET, 384-well, Hck-YEEI. inhibition, % at 20 µM. 0.68% of 220,000 active. Recombinant Hck-YEEI plus Nef, Z-Lyte FRET kinase assay. Tyrosine-protein kinase HCK (Homo sapiens), P08631;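 active = Hck-Nef kinase inhibition above about 50%, limit read from the data; inactive = inhibition below that limit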;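 note: 0% = DMSO with Hck plus Nef and 100% = Hck alone without Nef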
# Target sequence (P08631 whole entry, looked up): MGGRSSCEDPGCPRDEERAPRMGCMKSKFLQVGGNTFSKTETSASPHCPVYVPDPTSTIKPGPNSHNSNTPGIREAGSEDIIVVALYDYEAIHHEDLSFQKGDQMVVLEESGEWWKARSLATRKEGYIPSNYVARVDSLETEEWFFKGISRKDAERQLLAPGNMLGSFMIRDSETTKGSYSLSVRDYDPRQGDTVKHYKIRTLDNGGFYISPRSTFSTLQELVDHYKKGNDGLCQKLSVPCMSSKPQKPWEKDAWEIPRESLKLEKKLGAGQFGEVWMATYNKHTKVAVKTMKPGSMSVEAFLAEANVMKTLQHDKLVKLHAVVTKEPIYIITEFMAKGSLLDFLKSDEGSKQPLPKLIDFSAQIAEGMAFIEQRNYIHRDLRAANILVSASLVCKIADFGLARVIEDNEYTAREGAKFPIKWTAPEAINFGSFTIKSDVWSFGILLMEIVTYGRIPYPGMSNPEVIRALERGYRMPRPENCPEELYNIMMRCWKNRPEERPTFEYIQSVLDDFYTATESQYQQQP
# p47phox inh: p47phox/p22phox peptide binding inhibitors, primary screen, biochemical, uHTS, NADPH oxidase regulatory subunit. 0.53% of 220,000 active. AID 1274, 2008. fluorescence polarization, 2 h. Neutrophil cytosol factor 1 (Homo sapiens), P14598. inhibition, % at 24.7 µM;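 note: 0% = p47phox with labelled peptide and 100% = labelled peptide alone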
# 14-3-3 Bad PPI: inhibitors of 14-3-3 zeta/Bad binding, primary screen, biochemical, TR-FRET, bovine 14-3-3 zeta. TR-FRET 14-3-3zeta/Dy647-pBad peptide displacement, 1 h. inhibition, % at 21.7 µM. 0.71% of 220,000 active;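 active = inhibition above about 70%, limit read from the data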;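 note: 0% = full 14-3-3 plus peptide FRET controls and 100% = background without 14-3-3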
# eIF4E 4G PPI: eIF4E–eIF4G protein interaction inhibitors, primary screen, biochemical, uHTS, TR-FRET, eIF4GI fragment; Eukaryotic translation initiation factor 4E (Mus musculus) + Eukaryotic translation …; 0.37% of 220,000 active; TR-FRET eIF4E-eIF4GI(517-606) binding, 2 h; inhibition, % at 21.7 µM; AID 782, 2007;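 note: 0% = full FRET control wells and 100% = background wells lacking eIF4GI fragment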
# Hck Nef conf: retest of Hck:Nef kinase inhibitor hits, confirmation, biochemical, Z-Lyte FRET, 384-well, p-Tyr peptide counterscreen. Recombinant Hck-YEEI:Nef, Z-Lyte FRET kinase assay. shares compounds with Hck Nef HTS. calls only at 10 µM. 28% of 1,300 active;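 active = average inhibition of at least 50%, with Z-scores no higher than 3 in both the phospho-tyrosine peptide and fluorescence counterscreens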
# Starred values were filed as active, the others as inactive; i = inactive; / = no result shown; + = active, no number; [ ] = dose if it differs, or a comment. Most compounds without a hit are left out; they make up all but 2% or so of the library.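 Rule for the calls, unless noted: active = inhibition above about 30% (limit read from the data); inactive = the rest.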
SMILES,Diaph act CS,Hck Nef HTS,p47phox inh,14-3-3 Bad PPI,eIF4E 4G PPI,Hck Nef conf
CCN(CC)C(=O)CSc1nnc(-c2cnccn2)n1-c1ccccc1,0.9,2.8,-20.9,0.8,-3.0,/
CC(C)C(C(=O)O)N1CCS(=O)(=O)CC1 (configuration not stated),0.9,20.6,2.1,-24.0,-2.6,/
CCC1CCCCN1C(=O)CSc1nc(N)cc(N)n1 (configuration not stated),1,17.6,1.8,-7.6,0.5,/
O=C1CCCN1CCCNCC(=O)N1c2ccccc2Sc2ccccc21,0.8,6.2,-3.6,78.9*,-9.6,/
Cn1c(N)c(C(=O)CSc2nc3ccccc3[nH]2)c(=O)n(C)c1=O,/,14.5,-4.2,-1.5,-2.1,/
Cc1cccn2c(=O)c3cc(C#N)c(=NC(=O)c4cccs4)n(CCCOC(C)C)c3nc12,/,105.9*,-8.3,-9.2,-3.4,i
O=C(N/N=C/c1cccc([N+](=O)[O-])c1)c1ccccc1-n1cccc1,1,58.1*,-21.2,4.9,0.5,i
CC(=O)c1c(C)[nH]c(C(=O)CSc2nnc(-c3ccccc3)n2Cc2ccc3c(c2)OCO3)c1C,1,63.5*,6.0,-6.5,-2.4,i
COc1cc2ncnc(NCc3ccccc3)c2cc1OC,1,19.2,-9.2,3.8,0.1,/
O=[N+]([O-])c1cccc(-n2nnnc2CNCc2ccccc2)c1,/,17.5,-2.0,1.6,-2.4,/
O=C(NC(NC(=S)Nc1ccccc1C(=O)O)C(Cl)(Cl)Cl)c1cccc([N+](=O)[O-])c1 (configuration not stated),0.9,2.7,-2.5,72.8*,13.8,/
Nn1c(SCc2ccccc2F)nnc1-c1ccccn1,/,12.3,-16.0,1.2,-3.2,/
N#CCCN(C(=O)COC(=O)C1CCN(S(=O)(=O)c2cccs2)CC1)c1ccccc1,0.8,3.5,/,1.4,5.3,/
CC1=C/C(=N\NC(=O)c2ccccc2)CC1,1,2.3,-16.7,-4.9,3.6,/
O=C(Cn1c(=O)oc2cccnc21)Nc1ccccc1Oc1ccc(Cl)cc1Cl,/,28.8,-14.7,3.6,0.5,/
CC(=O)Nc1ncnc2c1c(-c1ccc(Cl)cc1)nn2C(C)(C)C,0.9,+,-1.9,7.9,-0.9,+
Nc1cc(Nc2ccc(Br)cc2)nc(N)n1,/,10.6,-22.3,-6.8,4.6,/
C=CCn1c(C)cc(C(=O)COC(=O)/C=C/c2cccc(OC)c2)c1C,0.7,23.9,-18.3,-6.2,-3.6,/
CCN1CCN(Cc2ccc(NC(=O)c3ccc(C)c(NC(=O)c4nccnc4N)c3)cc2C(F)(F)F)CC1,/,55.6*,-3.0,-3.6,2.5,i
Oc1ccc(Nc2ccnc3cc(Cl)ccc23)cc1,/,64.5*,-3.0,-10.4,-0.3,+
CN(C)c1nc(-c2ccccc2)cc(C(F)(F)F)c1C#N,0.9,11.1,-2.2,6.1,2.8,/
CC(=O)N1CCc2cc(N=NC3=C(O)CC(C)(C)CC3=O)ccc21,1,-7.7,-68.7,-2.0,5.8,/
COc1ccc(N(CC(=O)NCc2ccccc2)C(=O)CCC(=O)Nc2cc(C)ccn2)c(OC)c1,/,11.1,-2.2,0.3,88.2*,/
O=C(N=Nc1c(O)[nH]c2ccccc12)c1cc(NS(=O)(=O)c2cccs2)cc(NS(=O)(=O)c2cccs2)c1,0.8,88.1*,-57.0,80.0*,12.3,+
NC(=O)c1ccsc1NC(=O)C1CC1,/,74.7*,4.6,2.2,-17.1,+
SMILES,Diaph act CS,Hck Nef HTS,p47phox inh,14-3-3 Bad PPI,eIF4E 4G PPI,Hck Nef conf
COc1ccc(CN2C(=O)/C(=C/c3ccncc3)SC2=S)cc1,0.9,-0.6,-9.0,-13.3,-4.6,/
CC(OC(=O)c1ccncc1)C(=O)Nc1ccc([N+](=O)[O-])cc1Cl (configuration not stated),1.1,18.7,5.5,-1.6,4.8,/
Cc1ccc(C(=O)NC(=S)Nc2ccc(-c3ccc(CO)o3)cc2)cc1,0.8,61.0*,-29.5,-10.8,2.2,i
CN(C)c1cccc2c(S(=O)(=O)N3CCOCC3)cccc12,0.8,-5.3,58.8*,-2.2,6.8,/
C=CCOC(=O)C1=C(C)NC(SCC(=O)NC(=O)OCC)=C(C#N)C1c1cccnc1 (configuration not stated),0.9,50.2*,-18.1,-0.5,-0.1,i
Cc1ccc(-c2noc(N=O)c2NO)cc1,/,-18.8,-14.1,-2.2,1.6,/
COc1ccc(C(=O)N/C(=C\c2ccccc2)C(=O)NC(CC(C)C)C(=O)O)cc1 (configuration not stated),1,59.7*,4.3,-10.2,-3.8,i
Fc1cccc(NC(=S)NCc2ccccc2Cl)c1,/,-1.4,-14.5,-5.8,2.8,/
O=C(N/N=C/c1cccnc1)c1cccc(S(=O)(=O)Nc2cccc(Cl)c2)c1,1,-6.7,-3.5,-2.6,0.8,/
CCN1CCN(Cc2ccc(NC(=O)c3ccc(C)c(NC(=O)c4cc(-c5ccc(Br)cc5)n[nH]4)c3)cc2C(F)(F)F)CC1,/,95.9*,63.4*,-16.7,17.5,+
CC1(OC(=O)C2CCCC2)C(=O)C=C2C=C(c3ccsc3)OC=C2C1=O (configuration not stated),/,61.7*,10.7,2.3,12.1,+
CC1=CC(=O)c2c(O)ccc(O)c2C1=O,0.5,60.2*,-23.0,91.5*,63.0*,+
O=C(O)c1ccc2c(c1)C(=O)/C(=C\c1ccco1)C2=O,0.7,61.4*,-16.3,-1.6,6.5,+
CC(C)n1cnc2c(Nc3cccc(F)c3)nc(NCCO)nc21,/,96.7*,-16.6,-2.2,-6.4,+
COc1ccc(-c2cc(=O)c3c(O)c(OC)c(O)cc3o2)cc1,0.9,67.4*,-10.3,-2.4,-2.0,i
Cc1ccccc1NC(=O)Cn1c(O)c(N=NC(=O)c2ccccc2O)c2ccccc21,1,9.6,49.8*,92.1*[fluorescence artefact?],16.7,/

# Assay outcomes: PubChem, several laboratories
